# Test results from ChEMBL document CHEMBL4715714, “Design, synthesis and biological evaluation of thiosemicarbazones, hydrazinobenzothiazoles and arylhydrazones as anticancer agents with a potential to overcome multidrug resistance” (Eur J Med Chem, 2016).
# Activity calls are given as the source filed them. The rule behind the calls is not given here.
# System: MES-SA
# Experiment: Cytotoxicity against human MES-SA cells transfected with mCherry fluorescent protein assessed as inhibition of cell proliferation incubated for 72 hrs by fluorescent assay
# Type: functional, cell-based
# Settings: Homo sapiens, MES-SA, 72 h; read-out: IC50
# Procedure, shortened: (§1)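 MES-SA and MES-SA/Dx5 cells were made to stably express mCherry by lentiviral transduction. Cells were seeded at 5000 (96-well) or 2500 (384-well) per well, allowed to attach 24 h, then treated with compound dilutions for 72 h. Viability was read as fluorescence, excitation 585 nm, emission 610 nm.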
row,SMILES,IC50 [nM]
1,S=C(N/N=C/c1ccccn1)Nc1ccccc1,720
2,C/C(=N\Nc1ccccn1)c1ccc2ccccc2n1,480
3,CCc1ccc(/C=N/NC(=S)Nc2ccc(OC)cc2)nc1,96
4,Oc1ccccc1/C=N/NC(=S)Nc1ccccc1,14000
5,FC(F)(F)c1ccccc1NC(=S)N/N=C/c1ccccn1,130
6,C/C(=N\NC(=S)Nc1cccc(C)c1)c1ccccn1,32
7,Cc1ccc(O)c(/C=N/Nc2nc3ccccc3s2)c1,89100
8,FC(F)(F)c1cccc(NC(=S)N/N=C/c2ccccn2)c1,850
9,COc1ccc(O)c(/C(C)=N/Nc2nc3ccccc3s2)c1,50700
10,O=C1Nc2ccccc2/C1=N/NC(=S)Nc1cccc(C(F)(F)F)c1,3340
11,C/C(=N\Nc1nc2ccccc2s1)c1ccccc1N,46200
12,Cc1cc(/C=N/Nc2ccccn2)nc2ccccc12,560
13,NC(=S)N/N=C/c1ncccc1N [TRIAPINE],1300
14,O=[N+]([O-])c1ccc(O)c(/C=N/NC(=S)Nc2cccc(C(F)(F)F)c2)c1,16400
15,C/C(=N\NC(=S)Nc1ccccc1C)c1ccccn1,30
16,C/C(=N\Nc1ccccn1)c1cc(C)c2ccccc2n1,300
17,O=[N+]([O-])c1ccc(O)c(/C=N/NC(=S)Nc2ccccc2C(F)(F)F)c1,21100

# Same assay, conditions: Homo sapiens, MES-SA, 72 h; read-out: pIC50 (converted)
row,SMILES,IC50 [nM]
1,S=C(N/N=C/c1ccccn1)Nc1ccccc1,692
2,C/C(=N\Nc1ccccn1)c1ccc2ccccc2n1,479
3,Oc1ccccc1/C=N/NC(=S)Nc1ccccc1,11500
4,FC(F)(F)c1ccccc1NC(=S)N/N=C/c1ccccn1,120
5,C/C(=N\NC(=S)Nc1cccc(C)c1)c1ccccn1,31.6
6,Cc1ccc(O)c(/C=N/Nc2nc3ccccc3s2)c1,85100
7,FC(F)(F)c1cccc(NC(=S)N/N=C/c2ccccn2)c1,832
8,COc1ccc(O)c(/C(C)=N/Nc2nc3ccccc3s2)c1,50100
9,Cc1cc(/C=N/Nc2ccccn2)nc2ccccc12,537
10,C/C(=N\NC(=S)Nc1ccccc1C)c1ccccn1,29.5
11,C/C(=N\Nc1ccccn1)c1cc(C)c2ccccc2n1,288

# Same assay, conditions: mes-sa
row,SMILES,IC50
1,O=C1Nc2ccccc2/C1=N/Nc1nc2ccccc2s1,Not Active

# System: MES-SA/Dx5
# Experiment: Cytotoxicity against human MES-SA/DX5 cells transfected with mCherry fluorescent protein incubated for 72 hrs in presence of efflux pump inhibitor, Tariquidar by fluorescence assay
# Type: functional, cell-based
# Settings: not given
# Procedure, shortened: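 The mCherry-expressing cells (lentiviral) were seeded at 5000 or 2500 per well, attached for 24 h, and exposed 72 h to compounds with Tariquidar coadministered. Live-cell signal was fluorescence at 585 nm excitation and 610 nm emission.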
row,SMILES,Activity
1,Oc1ccccc1/C=N/NC(=S)Nc1ccccc1,Active
2,Cc1ccc(O)c(/C=N/Nc2nc3ccccc3s2)c1,Active
3,COc1ccc(O)c(/C(C)=N/Nc2nc3ccccc3s2)c1,Active
4,O=C1Nc2ccccc2/C1=N/NC(=S)Nc1cccc(C(F)(F)F)c1,inactive

# System: MES-SA
# Experiment: Cytotoxicity against human MES-SA cells assessed as inhibition of cell proliferation incubated for 72 hrs by MTT assay
# Type: functional, cell-based
# Settings: not given
# Procedure, shortened: (§2)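 Cells were seeded (10000/well for A2780, 5000/well for MES-SA/Dx5 and KB-3-1/V1) and left to attach 12 h, then exposed to compound for 72 h. Medium was removed, and MTT (0.83 mg/mL) was added for 1 h at 37 °C. Cells were lysed in DMSO and absorbance read at 540 nm. Signal was corrected for unstained lysate background, normalized to untreated cells, and IC50 taken from a sigmoidal dose-response fit.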
row,SMILES,pIC50
1,O=C1Nc2ccccc2/C1=N/Nc1nc2ccccc2s1,inactive

# Same assay, conditions: read-out: IC50
row,SMILES,IC50 [nM]
1,CCc1ccc(/C=N/NC(=S)Nc2ccc(OC)cc2)nc1,420
2,O=C1Nc2ccccc2/C1=N/NC(=S)Nc1cccc(C(F)(F)F)c1,2060
3,C/C(=N\Nc1nc2ccccc2s1)c1ccccc1N,45600

# Same assay, conditions: read-out: pIC50 (converted)
row,SMILES,IC50 [nM]
1,CCc1ccc(/C=N/NC(=S)Nc2ccc(OC)cc2)nc1,417
2,C/C(=N\Nc1nc2ccccc2s1)c1ccccc1N,44700

# System: not listed separately
# Experiment: Selectivity ratio of IC50 for human MES-SA cells to IC50 for human MES-SA/DX5 cells incubated for 72 hrs by MTT assay
# Type: functional
# Settings: not given
# Procedure, shortened: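 The selectivity ratio is the IC50 in P-gp-negative parental cells divided by the IC50 in the P-gp-positive resistant partner.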
row,SMILES,Ratio IC50
1,O=C1Nc2ccccc2/C1=N/NC(=S)Nc1cccc(C(F)(F)F)c1,1.44
2,C/C(=N\Nc1nc2ccccc2s1)c1ccccc1N,1.64

# System: MES-SA/Dx5
# Experiment: Cytotoxicity against human MES-SA/DX5 cells incubated for 72 hrs in presence of efflux pump inhibitor, Tariquidar by MTT assay
# Type: functional, cell-based
# Settings: not given
# Procedure, shortened: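 Run as the 72 h MTT viability readout (12 h attachment, MTT 0.83 mg/mL for 1 h, DMSO lysis, A540), with the P-gp inhibitor Tariquidar at 1 µM co-present. IC50 came from sigmoidal fits of 2 to 4 independent experiments.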
row,SMILES,Activity
1,O=C1Nc2ccccc2/C1=N/NC(=S)Nc1cccc(C(F)(F)F)c1,inactive
2,NC(=S)N/N=C/c1ncccc1N [TRIAPINE],Active

# System: not listed separately
# Experiment: Selectivity ratio of IC50 for human MES-SA cells transfected with mCherry to IC50 for human MES-SA/DX5 cells transfected with mCherry incubated for 72 hrs by fluorescent assay
# Type: functional
# Settings: not given
row,SMILES,Ratio IC50
1,Oc1ccccc1/C=N/NC(=S)Nc1ccccc1,2.23
2,Cc1ccc(O)c(/C=N/Nc2nc3ccccc3s2)c1,5.65
3,COc1ccc(O)c(/C(C)=N/Nc2nc3ccccc3s2)c1,4.71
4,O=C1Nc2ccccc2/C1=N/NC(=S)Nc1cccc(C(F)(F)F)c1,2.42
5,C/C(=N\Nc1nc2ccccc2s1)c1ccccc1N,2.41

# System: MES-SA/Dx5
# Experiment: Cytotoxicity against human MES-SA/DX5 cells assessed as inhibition of cell proliferation incubated for 72 hrs by MTT assay
# Type: functional, cell-based
# Settings: not given
# Procedure, shortened: as §2
row,SMILES,pIC50
1,O=C1Nc2ccccc2/C1=N/Nc1nc2ccccc2s1,inactive

# Same assay, conditions: MES-SA/Dx5, 72 h, read-out: IC50
row,SMILES,IC50 [nM]
1,CCc1ccc(/C=N/NC(=S)Nc2ccc(OC)cc2)nc1,72
2,O=C1Nc2ccccc2/C1=N/NC(=S)Nc1cccc(C(F)(F)F)c1,1400
3,C/C(=N\Nc1nc2ccccc2s1)c1ccccc1N,28000

# Same assay, conditions: MES-SA/Dx5, 72 h, read-out: pIC50 (converted)
row,SMILES,IC50 [nM]
1,CCc1ccc(/C=N/NC(=S)Nc2ccc(OC)cc2)nc1,63.1
2,C/C(=N\Nc1nc2ccccc2s1)c1ccccc1N,27500

# System: MES-SA/Dx5
# Experiment: Cytotoxicity against human MES-SA/DX5 cells transfected with mCherry fluorescent protein assessed as inhibition of cell proliferation incubated for 72 hrs by fluorescent assay
# Type: functional, cell-based
# Settings: Homo sapiens, MES-SA/Dx5, 72 h; read-out: IC50
# Procedure, shortened: as §1
row,SMILES,IC50 [nM]
1,S=C(N/N=C/c1ccccn1)Nc1ccccc1,580
2,C/C(=N\Nc1ccccn1)c1ccc2ccccc2n1,380
3,CCc1ccc(/C=N/NC(=S)Nc2ccc(OC)cc2)nc1,56
4,Oc1ccccc1/C=N/NC(=S)Nc1ccccc1,6450
5,FC(F)(F)c1ccccc1NC(=S)N/N=C/c1ccccn1,160
6,C/C(=N\NC(=S)Nc1cccc(C)c1)c1ccccn1,63
7,Cc1ccc(O)c(/C=N/Nc2nc3ccccc3s2)c1,15600
8,FC(F)(F)c1cccc(NC(=S)N/N=C/c2ccccn2)c1,720
9,COc1ccc(O)c(/C(C)=N/Nc2nc3ccccc3s2)c1,15400
10,O=C1Nc2ccccc2/C1=N/NC(=S)Nc1cccc(C(F)(F)F)c1,1950
11,C/C(=N\Nc1nc2ccccc2s1)c1ccccc1N,19000
12,Cc1cc(/C=N/Nc2ccccn2)nc2ccccc12,400
13,NC(=S)N/N=C/c1ncccc1N [TRIAPINE],2520
14,O=[N+]([O-])c1ccc(O)c(/C=N/NC(=S)Nc2cccc(C(F)(F)F)c2)c1,11900
15,C/C(=N\NC(=S)Nc1ccccc1C)c1ccccn1,92
16,C/C(=N\Nc1ccccn1)c1cc(C)c2ccccc2n1,290
17,O=[N+]([O-])c1ccc(O)c(/C=N/NC(=S)Nc2ccccc2C(F)(F)F)c1,13900

# Same assay, conditions: Homo sapiens, MES-SA/Dx5, 72 h; read-out: pIC50 (converted)
row,SMILES,IC50 [nM]
1,S=C(N/N=C/c1ccccn1)Nc1ccccc1,562
2,C/C(=N\Nc1ccccn1)c1ccc2ccccc2n1,347
3,Oc1ccccc1/C=N/NC(=S)Nc1ccccc1,4790
4,FC(F)(F)c1ccccc1NC(=S)N/N=C/c1ccccn1,138
5,C/C(=N\NC(=S)Nc1cccc(C)c1)c1ccccn1,61.7
6,Cc1ccc(O)c(/C=N/Nc2nc3ccccc3s2)c1,13800
7,FC(F)(F)c1cccc(NC(=S)N/N=C/c2ccccn2)c1,692
8,COc1ccc(O)c(/C(C)=N/Nc2nc3ccccc3s2)c1,14100
9,Cc1cc(/C=N/Nc2ccccn2)nc2ccccc12,398
10,C/C(=N\NC(=S)Nc1ccccc1C)c1ccccn1,87.1
11,C/C(=N\Nc1ccccn1)c1cc(C)c2ccccc2n1,295
